ChEMBL document CHEMBL2062435, “Synthesis and in vitro antibacterial activity of gemifloxacin derivatives containing a substituted benzyloxime moiety” (2012)

Columns and labels:
Assay type in all cases: functional
Escherichia coli [1] = assay: Antimicrobial activity against extended spectrum beta-lactamases-producing Escherichia coli 10-4 after 18-24 hrs by two-fold serial dilution method
Outline: (§1)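 Agar-medium twofold serial dilution against Gram-positive and Gram-negative strains; MIC taken as the lowest compound concentration giving complete inhibition of bacterial growth after incubation at 35 °C for 18-24 h.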

Pseudomonas aeruginosa [2] = assay: Antimicrobial activity against extended spectrum beta-lactamases-producing Pseudomonas aeruginosa 10-9 after 18-24 hrs by two-fold serial dilution method; outline: as §1
Pseudomonas aeruginosa [3] = assay: Antimicrobial activity against extended spectrum beta-lactamases-producing Pseudomonas aeruginosa 10-5 after 18-24 hrs by two-fold serial dilution method; outline: as §1
Streptococcus pneumoniae [4] = assay: Antimicrobial activity against extended spectrum beta-lactamases-producing Streptococcus pneumoniae 10-1 after 18-24 hrs by two-fold serial dilution method; outline: as §1
[5] = tested on: Staphylococcus epidermidis; assay: Antimicrobial activity against extended spectrum beta-lactamases-producing methicillin-sensitive Staphylococcus epidermidis 10-11 after 18-24 hrs by two-fold serial dilution method; outline: as §1
Escherichia coli [6] = assay: Antimicrobial activity against Escherichia coli 10-2 after 18-24 hrs by two-fold serial dilution method; outline: as §1
Pseudomonas aeruginosa [7] = assay: Antimicrobial activity against extended spectrum beta-lactamases-producing Pseudomonas aeruginosa 10-20 after 18-24 hrs by two-fold serial dilution method; outline: as §1
Enterococcus faecalis [8] = assay: Antimicrobial activity against Enterococcus faecalis 10-7 after 18-24 hrs by two-fold serial dilution method; outline: as §1
Enterococcus faecium [9] = assay: Antimicrobial activity against Enterococcus faecium 10-9 after 18-24 hrs by two-fold serial dilution method; outline: as §1
Streptococcus pneumoniae [10] = assay: Antimicrobial activity against extended spectrum beta-lactamases-producing Streptococcus pneumoniae 10-4 after 18-24 hrs by two-fold serial dilution method; outline: as §1
[11] = tested on: Staphylococcus epidermidis; assay: Antimicrobial activity against extended spectrum beta-lactamases-producing methicillin-resistant Staphylococcus epidermidis 10-10 after 18-24 hrs by two-fold serial dilution method
Outline: (§2)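 Agar twofold serial dilution MIC against clinical isolates. MIC was taken as the lowest concentration giving complete inhibition of bacterial growth after incubation at 35 °C for 18-24 h.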

Escherichia coli [12] = assay: Antimicrobial activity against extended spectrum beta-lactamases-producing Escherichia coli 10-2 after 18-24 hrs by two-fold serial dilution method; outline: as §1
Pseudomonas aeruginosa [13] = assay: Antimicrobial activity against Pseudomonas aeruginosa 10-12 after 18-24 hrs by two-fold serial dilution method; outline: as §1
Escherichia coli [14] = assay: Antimicrobial activity against Escherichia coli ATCC 25922 after 18-24 hrs by two-fold serial dilution method; outline: as §1
Pseudomonas aeruginosa [15] = assay: Antimicrobial activity against extended spectrum beta-lactamases-producing Pseudomonas aeruginosa 10-15 after 18-24 hrs by two-fold serial dilution method; outline: as §1
Escherichia coli [16] = assay: Antimicrobial activity against extended spectrum beta-lactamases-producing Escherichia coli 10-3 after 18-24 hrs by two-fold serial dilution method; outline: as §1
Staphylococcus aureus [17] = assay: Antimicrobial activity against extended spectrum beta-lactamases-producing methicillin-resistant Staphylococcus aureus 10-11 after 18-24 hrs by two-fold serial dilution method; outline: as §2
[18] = tested on: Staphylococcus epidermidis; assay: Antimicrobial activity against extended spectrum beta-lactamases-producing methicillin-sensitive Staphylococcus epidermidis 10-13 after 18-24 hrs by two-fold serial dilution method; outline: as §1
Staphylococcus aureus [19] = assay: Antimicrobial activity against Staphylococcus aureus ATCC […] after 18-24 hrs by two-fold serial dilution method; outline: as §1
Klebsiella pneumoniae [20] = assay: Antimicrobial activity against Klebsiella pneumoniae 10-4 after 18-24 hrs by two-fold serial dilution method; outline: as §1
Escherichia coli [21] = assay: Antimicrobial activity against Escherichia coli 10-1 after 18-24 hrs by two-fold serial dilution method; outline: as §1
Klebsiella pneumoniae [22] = assay: Antimicrobial activity against extended spectrum beta-lactamases-producing Klebsiella pneumoniae 10-2 after 18-24 hrs by two-fold serial dilution method; outline: as §1
Staphylococcus aureus [23] = assay: Antimicrobial activity against extended spectrum beta-lactamases-producing methicillin-sensitive Staphylococcus aureus 10-14 after 18-24 hrs by two-fold serial dilution method; outline: as §1
Staphylococcus aureus [24] = assay: Antimicrobial activity against extended spectrum beta-lactamases-producing methicillin-sensitive Staphylococcus aureus 10-13 after 18-24 hrs by two-fold serial dilution method; outline: as §1
Klebsiella pneumoniae [25] = assay: Antimicrobial activity against Klebsiella pneumoniae 10-2 after 18-24 hrs by two-fold serial dilution method; outline: as §1
[26] = tested on: Staphylococcus epidermidis; assay: Antimicrobial activity against extended spectrum beta-lactamases-producing methicillin-sensitive Staphylococcus epidermidis 10-15 after 18-24 hrs by two-fold serial dilution method; outline: as §1
Enterococcus faecalis [27] = assay: Antimicrobial activity against Enterococcus faecalis 10-6 after 18-24 hrs by two-fold serial dilution method; outline: as §1
Pseudomonas aeruginosa [28] = assay: Antimicrobial activity against extended spectrum beta-lactamases-producing Pseudomonas aeruginosa 10-18 after 18-24 hrs by two-fold serial dilution method; outline: as §1
Klebsiella pneumoniae [29] = assay: Antimicrobial activity against extended spectrum beta-lactamases-producing Klebsiella pneumoniae 10-3 after 18-24 hrs by two-fold serial dilution method; outline: as §1
Klebsiella pneumoniae [30] = assay: Antimicrobial activity against Klebsiella pneumoniae 10-3 after 18-24 hrs by two-fold serial dilution method; outline: as §1
[31] = tested on: Staphylococcus epidermidis; assay: Antimicrobial activity against extended spectrum beta-lactamases-producing methicillin-resistant Staphylococcus epidermidis 10-13 after 18-24 hrs by two-fold serial dilution method; outline: as §2
Enterococcus faecium [32] = assay: Antimicrobial activity against Enterococcus faecium 10-5 after 18-24 hrs by two-fold serial dilution method; outline: as §1
Staphylococcus aureus [33] = assay: Antimicrobial activity against extended spectrum beta-lactamases-producing methicillin-resistant Staphylococcus aureus 10-15 after 18-24 hrs by two-fold serial dilution method; outline: as §2
Enterococcus faecalis [34] = assay: Antimicrobial activity against Enterococcus faecalis 10-5 after 18-24 hrs by two-fold serial dilution method; outline: as §1
Escherichia coli [35] = assay: Antimicrobial activity against Escherichia coli 10-3 after 18-24 hrs by two-fold serial dilution method; outline: as §1
Klebsiella pneumoniae [36] = assay: Antimicrobial activity against extended spectrum beta-lactamases-producing Klebsiella pneumoniae 10-1 after 18-24 hrs by two-fold serial dilution method; outline: as §1

SMILES | MIC (Escherichia coli [1]) | MIC (Pseudomonas aeruginosa [2]) | MIC (Pseudomonas aeruginosa [3]) | MIC (Streptococcus pneumoniae [4]) | MIC [5] | MIC (Escherichia coli [6]) | MIC (Pseudomonas aeruginosa [7]) | MIC (Enterococcus faecalis [8]) | MIC (Enterococcus faecium [9]) | MIC (Streptococcus pneumoniae [10]) | MIC [11] | MIC (Escherichia coli [12]) | MIC (Pseudomonas aeruginosa [13]) | MIC (Escherichia coli [14]) | MIC (Pseudomonas aeruginosa [15]) | MIC (Escherichia coli [16]) | MIC (Staphylococcus aureus [17]) | MIC [18] | MIC (Staphylococcus aureus [19]) | MIC (Klebsiella pneumoniae [20]) | further results
COc1cc(CO/N=C2\CN(c3nc4c(cc3F)c(=O)c(C(=O)O)cn4C3CC3)CC2CN)cc(Cl)c1OC.CS(=O)(=O)O (racemic) | 16 µg/mL | 16 µg/mL | 16 µg/mL | 0.06 µg/mL | 2 µg/mL | 16 µg/mL | 8 µg/mL | 2 µg/mL | 16 µg/mL | 0.03 µg/mL | 2 µg/mL | > 128 µg/mL | 16 µg/mL | 0.015 µg/mL | 32 µg/mL | > 128 µg/mL | 4 µg/mL | 0.015 µg/mL | < 0.008 µg/mL | > 128 µg/mL | MIC (Escherichia coli [21]): > 128 µg/mL; MIC (Klebsiella pneumoniae [22]): > 128 µg/mL; MIC (Staphylococcus aureus [23]): 0.015 µg/mL; MIC (Staphylococcus aureus [24]): 0.015 µg/mL; MIC (Klebsiella pneumoniae [25]): 128 µg/mL; MIC [26]: 4 µg/mL; MIC (Enterococcus faecalis [27]): 4 µg/mL; MIC (Pseudomonas aeruginosa [28]): 16 µg/mL; MIC (Klebsiella pneumoniae [29]): > 128 µg/mL; MIC (Klebsiella pneumoniae [30]): 8 µg/mL; MIC [31]: 0.25 µg/mL; MIC (Enterococcus faecium [32]): 8 µg/mL; MIC (Staphylococcus aureus [33]): 0.25 µg/mL; MIC (Enterococcus faecalis [34]): 0.25 µg/mL; MIC (Escherichia coli [35]): 128 µg/mL; MIC (Klebsiella pneumoniae [36]): > 128 µg/mL
COc1cc(CO/N=C2\CN(c3nc4c(cc3F)c(=O)c(C(=O)O)cn4C3CC3)CC2CN)ccc1OC(F)F.CS(=O)(=O)O (racemic) | 8 µg/mL | 8 µg/mL | 8 µg/mL | 0.25 µg/mL | 0.25 µg/mL | 16 µg/mL | 8 µg/mL | 4 µg/mL | 16 µg/mL | 2 µg/mL | 2 µg/mL | > 128 µg/mL | 8 µg/mL | 0.06 µg/mL | 32 µg/mL | > 128 µg/mL | 2 µg/mL | 8 µg/mL | 0.008 µg/mL | > 128 µg/mL | MIC (Escherichia coli [21]): > 128 µg/mL; MIC (Klebsiella pneumoniae [22]): > 128 µg/mL; MIC (Staphylococcus aureus [23]): 0.03 µg/mL; MIC (Staphylococcus aureus [24]): 0.06 µg/mL; MIC (Klebsiella pneumoniae [25]): > 128 µg/mL; MIC [26]: 4 µg/mL; MIC (Enterococcus faecalis [27]): 8 µg/mL; MIC (Pseudomonas aeruginosa [28]): 16 µg/mL; MIC (Klebsiella pneumoniae [29]): > 128 µg/mL; MIC (Klebsiella pneumoniae [30]): 8 µg/mL; MIC [31]: 4 µg/mL; MIC (Enterococcus faecium [32]): 8 µg/mL; MIC (Staphylococcus aureus [33]): 0.5 µg/mL; MIC (Enterococcus faecalis [34]): 2 µg/mL; MIC (Escherichia coli [35]): 16 µg/mL; MIC (Klebsiella pneumoniae [36]): > 128 µg/mL
COc1cc(CO/N=C2\CN(c3nc4c(cc3F)c(=O)c(C(=O)O)cn4C3CC3)CC2CN)c([N+](=O)[O-])cc1OC.CS(=O)(=O)O (racemic) | 4 µg/mL | 16 µg/mL | 16 µg/mL | 1 µg/mL | 2 µg/mL | 8 µg/mL | 32 µg/mL | 2 µg/mL | 16 µg/mL | 0.125 µg/mL | 1 µg/mL | > 128 µg/mL | 16 µg/mL | 0.25 µg/mL | 32 µg/mL | > 128 µg/mL | 2 µg/mL | 0.25 µg/mL | 0.015 µg/mL | > 128 µg/mL | MIC (Escherichia coli [21]): > 128 µg/mL; MIC (Klebsiella pneumoniae [22]): > 128 µg/mL; MIC (Staphylococcus aureus [23]): 0.125 µg/mL; MIC (Staphylococcus aureus [24]): 0.125 µg/mL; MIC (Klebsiella pneumoniae [25]): > 128 µg/mL; MIC [26]: 8 µg/mL; MIC (Enterococcus faecalis [27]): 16 µg/mL; MIC (Pseudomonas aeruginosa [28]): 16 µg/mL; MIC (Klebsiella pneumoniae [29]): > 128 µg/mL; MIC (Klebsiella pneumoniae [30]): 4 µg/mL; MIC [31]: 1 µg/mL; MIC (Enterococcus faecium [32]): 8 µg/mL; MIC (Staphylococcus aureus [33]): 1 µg/mL; MIC (Enterococcus faecalis [34]): 0.125 µg/mL; MIC (Escherichia coli [35]): 32 µg/mL; MIC (Klebsiella pneumoniae [36]): > 128 µg/mL
